Tests used:
[1] = system: Transmissible gastroenteritis virus; assay: Antiviral activity against Transmissible gastroenteritis virus infected in ST cells pre-treated 2 hrs before virus infection measured 6 hrs post virus infection by immunofluorescent assay; type: functional, organism-based; settings: Alphacoronavirus 1, ST
Procedure, shortened: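 ST cells, with or without 2 h compound pretreatment (10 concentrations), infected with TGEV at MOI 10. Immunofluorescence with anti-spike and anti-nucleocapsid antibodies at 6 hpi. EC50 from dose–response curves, mean of at least three experiments, each in duplicate.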

[2] = Growth inhibition of human HONE1 cells; type: functional
Procedure, shortened: (§1)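 Cells seeded per well: NUGC-3 4500, HONE-1 6000, MCF-7 6500, NCI-H460 2500, HepG2 10000, A549 5000; A549 grown in RPMI 1640 with 2 g/L NaHCO₃, 2 mM L-glutamine and 10% FBS. GI₅₀ = concentration giving 50% growth inhibition, mean of at least three experiments each in duplicate. Paclitaxel served as positive control.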

NUGC-3 = assay: Growth inhibition of human NUGC3 cells; type: functional; procedure, shortened: as §1
NCI-H460 = assay: Growth inhibition of human NCI-H460 cells; type: functional; procedure, shortened: as §1
MCF7 = assay: Growth inhibition of human MCF7 cells; type: functional; procedure, shortened: as §1
A549 = assay: Growth inhibition of human A549 cells; type: functional; procedure, shortened: as §1
HepG2 = assay: Growth inhibition of human HepG2 cells; type: functional; procedure, shortened: as §1
[3] = Cytotoxicity against mouse RAW264.7 cells; type: cell-based
Procedure, shortened: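 RAW264.7 cells stimulated with LPS/IFNγ and compound-treated in parallel with the NO assay; CC50 taken as concentration giving 50% inhibition of cell growth. Mean of at least three experiments, each in duplicate.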

RAW264.7 = assay: Antiinflammatory activity in mouse RAW264.7 cells assessed as inhibition of LPS-induced nitric oxide production incubated for 18 hrs by nitrate/nitrite assay; type: functional, cell-based; settings: RAW264.7, 18 h
Procedure, shortened: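 RAW264.7 seeded 65000 cells/well, cultured 24 h, then medium replaced with complete medium containing IFNγ (20 ng/mL)/LPS (5 μg/mL) plus compound at various concentrations for 18 h; nitric oxide measured by Nitrate/Nitrite kit. EC50 as mean of at least three experiments, each in duplicate.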

Structure (SMILES)	EC50 [1] [nM]	GI50 [2] [nM]	GI50 (NUGC-3) [nM]	GI50 (NCI-H460) [nM]	GI50 (MCF7) [nM]	GI50 (A549) [nM]	GI50 (HepG2) [nM]	CC50 [3] [nM]	EC50 (RAW264.7) [nM]
CCCCN1CCc2c(c3cc(OC)c(OC)cc3c3cc(OC)ccc23)C1	5600	4770	3990	3510	4730	2390	4040	–	–
COc1cc2c3c(c4cc(OC)c(OC)cc4c2cc1OC)CN(CCCOC1CCCCO1)CC3 (centres undefined)	30800	9650	8220	7490	9800	3780	14000	–	–
CCCCN1Cc2c(c3ccc(OC)cc3c3cc(OC)c(OC)cc23)C(O)C1 (centres undefined)	2920	3000	1860	1480	2330	1320	1850	–	–
COc1cc2c3c(c4cc(OC)c(OC)cc4c2cc1OC)CN(CCCO)CC3	19300	16600	6630	9410	7140	5470	16900	–	–
CCCN1Cc2c(c3ccc(OC)cc3c3cc(OC)c(OC)cc23)C(O)C1 (centres undefined)	120	140	110	50	110	50	110	–	–
CCCN1Cc2c(c3cc(OC)c(OC)cc3c3cc(OC)c(OC)cc23)C(O)C1 (centres undefined)	670	1740	730	1080	1020	1190	1680	> 4000	2200
CCCN1CCc2c(c3cc(OC)ccc3c3c(OC)c(OC)ccc23)C1	2630	4750	3720	3760	4110	3670	6290	–	–
CCCN1CCc2c(c3cc(OC)c(OC)cc3c3c(OC)c(OC)c(OC)cc23)C1	770	960	540	490	620	790	860	–	–
COc1cc2c3c(c4cc(OC)c(OC)cc4c2cc1OC)CN(CC(C)C)CC3	1360	1720	1040	870	910	1320	1810	–	–
CCCCN1CCc2c(c3cc(OC)c(OC)cc3c3c(OC)c(OC)c(OC)cc23)C1	2920	4060	2540	2680	3190	3010	5010	–	–
CC(=O)O[C@H]1C(=O)[C@@]2(C)[C@H]([C@H](OC(=O)c3ccccc3)[C@]3(O)C[C@H](OC(=O)[C@H](O)[C@@H](NC(=O)c4ccccc4)c4ccccc4)C(C)=C1C3(C)C)[C@]1(OC(C)=O)CO[C@@H]1C[C@@H]2O [PACLITAXEL]	–	20	20	30	30	60	180	–	–
COc1cc2c3c(c4cc(OC)c(OC)c(OC)c4c2cc1OC)CCN(C(C)C)C3	780	1120	640	570	720	760	1610	–	–
COc1cc2c3c(c4cc(OC)c(OC)cc4c2cc1OC)CN(CCC1OCCO1)CC3	31900	6130	4950	4150	4600	4820	6490	–	–
CCCCCN1CCc2c(c3cc(OC)c(OC)cc3c3cc(OC)c(OC)cc23)C1	6530	6200	7670	6110	9510	–	8050	–	–
CCCN1CCc2c(c3ccc(OC)cc3c3cc(OC)c(OC)cc23)C1	8680	3310	2940	2400	2830	2950	3170	–	–
COc1cc2c3c(c4cc(OC)c(OC)cc4c2cc1OC)CN(CCCN)CC3	23400	21100	10300	11700	15300	6040	36900	–	–
COc1cc2c3c(c4cc(OC)c(OC)cc4c2cc1OC)CN(CC1OCCO1)CC3	> 50000	22100	19100	18500	22400	31500	41000	–	–
COc1cc2c3c(c4cc(OC)c(OC)cc4c2cc1OC)CN(CCCNC(=O)OC(C)(C)C)CC3	1030	4520	3400	2890	3350	3550	4150	–	–
CCCN1CCc2c(c3cc(OC)ccc3c3cc(OC)c(OC)cc23)C1	8910	5560	4630	3820	3750	4640	4480	–	–
CCN1CCc2c(c3cc(OC)c(OC)cc3c3c(OC)c(OC)c(OC)cc23)C1	1140	1990	1700	870	1180	1410	2500	–	–
CCC(C)N1CCc2c(c3cc(OC)c(OC)cc3c3cc(OC)c(OC)cc23)C1 (centres undefined)	730	1150	440	450	400	530	510	–	–
CCN1CCc2c(c3cc(OC)ccc3c3cc(OC)c(OC)cc23)C1	14200	4870	3480	3390	3120	4380	4010	–	–
CCCN1CCc2c(c3cc(OC)c(OC)cc3c3cc(OC)ccc23)C1	680	770	430	260	420	470	480	–	–
COc1cc2c3c(c4cc(OC)c(OC)cc4c2cc1OC)C(O)CN(C(C)C)C3 (centres undefined)	2740	1710	870	1070	1210	1230	1860	> 4000	2050
COc1cc2c3c(c4cc(OC)c(OC)cc4c2cc1OC)CN(C1C=CCCC1)CC3 (centres undefined)	2990	2530	1880	2300	2210	1920	3640	–	–
CCCN1Cc2c(c3cc(OC)c(OC)c(OC)c3c3cc(OC)c(OC)cc23)C(O)C1 (centres undefined)	660	820	490	590	590	820	830	–	–

Source: ChEMBL document CHEMBL2177013, “Synthesis and biological evaluation of tylophorine-derived dibenzoquinolines as orally active agents: exploration of the role of tylophorine e ring on biological activity” (J Med Chem, 2012)
